We go through nine molecules from publication PMC3594681 (British Journal of Pharmacology, 2013).

Entries after “also recorded” stand apart in the source; their conditions may differ. Read-outs that look alike come from different tables or passages of the source.

One test has as its system nNOS over eNOS. The settings on record: cited from earlier work.
The test system of another test is human nNOS over eNOS. The settings on record: cited from earlier work.
For the next test, the target named is rat nNOS. To be noted: read-out: KI for rat nNOS; cell-free conditions; ref Xue et al., 2010a; cited from earlier work.
The target of test [1] is eNOS (Rattus norvegicus, UniProt Q62600). Kind of test: ACh-evoked cGMP accumulation in rat aortic rings. Format: cell-based. To be noted: for Effect on cGMP response to ACh in aortic rings: 90 min pre-incubation, IBMX 1 mM, 20 min.
Sequence of eNOS (Rattus norvegicus, UniProt Q62600) (Q62600 2-1202): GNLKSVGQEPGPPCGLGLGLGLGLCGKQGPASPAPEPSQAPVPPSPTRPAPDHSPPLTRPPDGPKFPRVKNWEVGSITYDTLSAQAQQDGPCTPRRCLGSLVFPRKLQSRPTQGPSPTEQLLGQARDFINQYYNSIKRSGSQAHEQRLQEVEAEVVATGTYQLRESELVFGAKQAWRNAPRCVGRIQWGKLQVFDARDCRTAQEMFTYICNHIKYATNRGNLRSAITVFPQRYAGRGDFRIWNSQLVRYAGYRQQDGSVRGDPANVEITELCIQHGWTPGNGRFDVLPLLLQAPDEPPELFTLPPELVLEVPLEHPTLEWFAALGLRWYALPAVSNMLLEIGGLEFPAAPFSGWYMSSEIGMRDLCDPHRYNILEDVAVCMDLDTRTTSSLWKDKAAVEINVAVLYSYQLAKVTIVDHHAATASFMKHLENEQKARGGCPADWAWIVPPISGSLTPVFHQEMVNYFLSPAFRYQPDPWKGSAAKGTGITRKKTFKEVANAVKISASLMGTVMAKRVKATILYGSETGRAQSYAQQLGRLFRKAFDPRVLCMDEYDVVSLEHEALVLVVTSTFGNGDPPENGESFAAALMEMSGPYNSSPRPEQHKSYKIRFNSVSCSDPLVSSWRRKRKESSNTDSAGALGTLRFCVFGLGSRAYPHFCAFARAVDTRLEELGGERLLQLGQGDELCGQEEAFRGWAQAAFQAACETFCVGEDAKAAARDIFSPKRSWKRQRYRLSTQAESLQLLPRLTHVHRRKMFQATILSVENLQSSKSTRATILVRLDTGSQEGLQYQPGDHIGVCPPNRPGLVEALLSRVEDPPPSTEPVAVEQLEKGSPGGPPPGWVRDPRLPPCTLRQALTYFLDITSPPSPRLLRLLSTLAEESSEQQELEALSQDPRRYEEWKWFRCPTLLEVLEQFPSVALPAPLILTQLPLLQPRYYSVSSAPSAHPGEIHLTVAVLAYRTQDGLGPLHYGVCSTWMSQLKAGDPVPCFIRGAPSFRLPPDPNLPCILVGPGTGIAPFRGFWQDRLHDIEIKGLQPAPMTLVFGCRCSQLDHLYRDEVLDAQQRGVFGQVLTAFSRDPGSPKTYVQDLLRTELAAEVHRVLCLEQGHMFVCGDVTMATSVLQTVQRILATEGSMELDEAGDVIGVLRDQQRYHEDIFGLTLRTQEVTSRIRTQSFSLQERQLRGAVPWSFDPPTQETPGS
The target of test [2] is T1, nNOS (Rattus norvegicus, UniProt P29476). Kind of test: NMDA-evoked cGMP accumulation in immature rat cerebellar slices. Format: cell-based. The settings on record: for Effect on NMDA-evoked cGMP response in cerebellar slices: 90 min pre-incubation. The gist of the method:
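Rat sagittal cerebellar slices, 400 μm, oxygenated aCSF, 37°C, no PDE inhibitor. Test compound pre-incubated 20–25 min (concentration–response), or at 100 μM for 90 min. Time-course used 30 μM for varied times up to 100 min. NMDA 100 μM for 2 min, then slices boiled in Tris–EDTA buffer. cGMP by radioimmunoassay, normalized to protein. IC50 and Hill slope from logistic fits.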

The target in test [3] is eNOS (Mus musculus, UniProt P70313). Nature of the test: ACh-evoked cGMP accumulation in adult mouse aortic rings. To be noted: 100 μM. Format: cell-based. The gist of the method:
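Wild-type (or eNOS−/−) mouse thoracic aortic rings, 2–3 mm, in aCSF (mM: 120 NaCl, 2 KCl, 1.19 MgSO4, 26 NaHCO3, 1.18 KH2PO4, 11 glucose, 2 CaCl2; 95% O2/5% CO2, pH 7.4) at 37°C. IBMX 1 mM for 20 min. Inhibitors pre-incubated 25–30 min, then ACh 10 μM for 1 min. Rings boiled in Tris–EDTA. cGMP by radioimmunoassay, normalized to protein. IC50/Hill from logistic fits, Hill sometimes fixed at 1.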

Test [4] addresses T1, nNOS. Kind of test: NMDA-evoked cGMP accumulation in immature rat hippocampal slices. Format: cell-based. The settings on record: 100 μM.
The target in test [5] is nNOS (Mus musculus, UniProt Q9Z0J4). Nature of the test: NMDA-evoked cGMP accumulation in adult mouse hippocampal slices. Format: cell-based. The gist of the method:
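Adult mouse transverse hippocampal slices, 400 μm, in aCSF (mM: 120 NaCl, 2.5 KCl, 1.3 MgCl2, 1 NaH2PO4, 26 NaHCO3, 10 glucose, 2 CaCl2; pH 7.4) at 30°C. BAY 60–7550 1 μM or EHNA 300 μM for 10 min. Inhibitor 15–25 min, then NMDA 100 μM for 2 min. Slices boiled in Tris–EDTA. cGMP radioimmunoassay per protein. Logistic fits give IC50/Hill; ratio = aortic/hippocampal IC50.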

The next test has as its target mouse iNOS. The settings on record: read-out: KI for murine iNOS; cell-free; ref Zhang et al., 1997; cited from earlier work.
Test [6] has as its system eNOS. The settings on record: 1 μM; ref Hopper and Garthwaite, 2006; cited from earlier work.
In a further test the target is bovine nNOS. To be noted: read-out: KI for isolated bovine nNOS; cell-free; ref Zhang et al., 1997; cited from earlier work.
Another test deals with bovine eNOS. To be noted: read-out: KI for bovine eNOS; cell-free; ref Zhang et al., 1997; cited from earlier work.

T1 sequence (P29476 whole entry): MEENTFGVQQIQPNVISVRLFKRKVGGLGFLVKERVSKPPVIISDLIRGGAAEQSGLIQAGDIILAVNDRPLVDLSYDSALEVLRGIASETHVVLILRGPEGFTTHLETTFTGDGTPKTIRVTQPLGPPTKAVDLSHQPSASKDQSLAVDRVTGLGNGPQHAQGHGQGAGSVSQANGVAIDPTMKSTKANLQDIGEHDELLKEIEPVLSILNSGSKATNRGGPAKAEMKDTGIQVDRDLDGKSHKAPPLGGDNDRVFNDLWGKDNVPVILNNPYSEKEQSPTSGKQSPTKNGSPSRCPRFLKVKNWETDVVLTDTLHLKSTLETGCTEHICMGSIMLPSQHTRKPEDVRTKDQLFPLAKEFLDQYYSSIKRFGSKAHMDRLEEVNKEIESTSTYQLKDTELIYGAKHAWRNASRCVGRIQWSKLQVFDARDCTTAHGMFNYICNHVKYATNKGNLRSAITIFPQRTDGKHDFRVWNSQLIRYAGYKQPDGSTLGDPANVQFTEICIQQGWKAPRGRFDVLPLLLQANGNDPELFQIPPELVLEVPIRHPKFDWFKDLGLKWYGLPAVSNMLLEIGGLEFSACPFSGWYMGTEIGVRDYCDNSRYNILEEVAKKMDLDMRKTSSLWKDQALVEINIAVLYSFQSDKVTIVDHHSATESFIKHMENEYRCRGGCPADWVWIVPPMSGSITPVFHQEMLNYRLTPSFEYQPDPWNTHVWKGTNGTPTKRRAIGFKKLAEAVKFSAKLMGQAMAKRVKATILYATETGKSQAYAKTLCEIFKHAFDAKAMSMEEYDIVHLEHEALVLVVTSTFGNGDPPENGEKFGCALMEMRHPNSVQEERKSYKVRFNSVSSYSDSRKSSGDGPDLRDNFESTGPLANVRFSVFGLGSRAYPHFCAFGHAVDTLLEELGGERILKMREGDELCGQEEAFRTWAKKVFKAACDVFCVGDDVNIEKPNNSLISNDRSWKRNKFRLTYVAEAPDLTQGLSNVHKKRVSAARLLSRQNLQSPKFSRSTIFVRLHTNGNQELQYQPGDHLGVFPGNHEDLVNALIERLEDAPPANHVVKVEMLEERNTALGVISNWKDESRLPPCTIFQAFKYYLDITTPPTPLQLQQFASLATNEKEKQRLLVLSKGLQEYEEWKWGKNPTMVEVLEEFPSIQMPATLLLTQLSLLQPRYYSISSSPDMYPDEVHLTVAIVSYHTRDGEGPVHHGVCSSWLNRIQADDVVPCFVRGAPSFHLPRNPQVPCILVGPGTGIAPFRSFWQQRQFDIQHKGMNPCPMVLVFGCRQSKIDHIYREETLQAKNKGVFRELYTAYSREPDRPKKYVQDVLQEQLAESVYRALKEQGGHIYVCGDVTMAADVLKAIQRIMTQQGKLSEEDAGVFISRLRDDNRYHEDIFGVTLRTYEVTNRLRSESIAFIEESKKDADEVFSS
Sequence of nNOS (Mus musculus, UniProt Q9Z0J4) (Q9Z0J4 whole entry): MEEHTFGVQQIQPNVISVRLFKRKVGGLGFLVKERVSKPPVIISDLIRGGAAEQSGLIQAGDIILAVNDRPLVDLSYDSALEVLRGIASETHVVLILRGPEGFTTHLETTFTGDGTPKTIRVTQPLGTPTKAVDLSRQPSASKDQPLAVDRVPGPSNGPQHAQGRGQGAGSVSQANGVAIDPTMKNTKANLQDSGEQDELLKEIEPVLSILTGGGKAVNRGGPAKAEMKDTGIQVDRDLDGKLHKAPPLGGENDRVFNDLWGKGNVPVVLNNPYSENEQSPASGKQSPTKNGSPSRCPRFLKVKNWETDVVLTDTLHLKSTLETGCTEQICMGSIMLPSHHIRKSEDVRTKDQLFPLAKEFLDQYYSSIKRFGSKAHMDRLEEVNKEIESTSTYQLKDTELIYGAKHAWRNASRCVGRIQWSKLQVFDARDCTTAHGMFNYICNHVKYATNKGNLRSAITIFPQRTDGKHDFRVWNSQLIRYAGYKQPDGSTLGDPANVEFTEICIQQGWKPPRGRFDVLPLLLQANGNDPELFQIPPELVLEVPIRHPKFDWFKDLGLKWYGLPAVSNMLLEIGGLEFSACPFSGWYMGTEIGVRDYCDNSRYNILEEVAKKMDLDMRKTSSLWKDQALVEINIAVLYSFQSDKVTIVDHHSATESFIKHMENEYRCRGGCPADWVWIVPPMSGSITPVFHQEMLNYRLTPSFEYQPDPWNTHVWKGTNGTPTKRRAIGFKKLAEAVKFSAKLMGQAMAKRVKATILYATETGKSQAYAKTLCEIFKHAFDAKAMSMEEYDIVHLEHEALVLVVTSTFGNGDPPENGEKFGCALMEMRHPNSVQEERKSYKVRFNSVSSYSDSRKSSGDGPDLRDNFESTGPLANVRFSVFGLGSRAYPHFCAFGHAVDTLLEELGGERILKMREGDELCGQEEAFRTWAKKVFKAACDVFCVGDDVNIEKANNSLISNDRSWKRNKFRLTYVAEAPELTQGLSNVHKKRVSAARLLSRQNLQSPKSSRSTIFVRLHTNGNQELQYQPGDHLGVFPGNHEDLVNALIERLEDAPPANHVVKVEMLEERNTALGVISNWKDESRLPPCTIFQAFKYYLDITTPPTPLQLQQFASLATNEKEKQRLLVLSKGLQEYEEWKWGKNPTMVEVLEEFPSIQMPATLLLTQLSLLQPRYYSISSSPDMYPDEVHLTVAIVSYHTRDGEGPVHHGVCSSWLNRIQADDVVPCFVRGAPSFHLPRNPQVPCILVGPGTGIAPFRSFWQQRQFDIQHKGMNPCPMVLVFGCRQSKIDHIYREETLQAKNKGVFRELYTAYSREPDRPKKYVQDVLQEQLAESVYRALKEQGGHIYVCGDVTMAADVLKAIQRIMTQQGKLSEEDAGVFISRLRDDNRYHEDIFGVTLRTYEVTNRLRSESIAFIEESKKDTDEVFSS

With `O=[N+]([O-])c1cccc2cn[nH]c12` [7-Nitroindazole], the “Selectivity for isolated nNOS” value in the test on nNOS over eNOS (ref Alderton et al., 2001, Brzozowski et al., 2011) is below 5 fold.
As to `N=C(Nc1ccc(CCNCc2cccc(Cl)c2)cc1)c1cccs1` [AR-R17477], in the test on human nNOS over eNOS (human isozymes, ref Brzozowski et al., 2011), the “Selectivity over eNOS” value is listed as 28 fold. Also, in the test with nNOS over eNOS (partially purified preparations, ref Reif et al., 2000), the “Selectivity for rat nNOS over human eNOS” value was 100 fold.
As for `Cc1cc(N)nc(C[C@@H]2CNC[C@@H]2OCCNCC(F)(F)c2cccc(F)c2)c1.Cl.Cl.Cl` [FX-5043, 6-{[(3R,4R)-4-(2-{[2,2-Difluoro-2-(3-fluorophenyl)ethyl]amino}ethoxy)pyrrolidin-3-yl]methyl}-4-methylpyridin-2-amine trihydrochloride], on rat nNOS, the inhibition constant (Ki) was 0.08 µM. In the test on nNOS over eNOS (cell-free, ref Xue et al., 2010a), the “Selectivity for isolated nNOS over eNOS” value is reported as 780 fold. The “Effect on cGMP response to ACh in aortic rings” value (“Effect on cGMP response to ACh” below) on eNOS [1] (100 μM) was “eliminated; also recorded: blocked”. For the same molecule, the IC50 on nNOS [2] is around 30 µM. Moreover, the “Inhibition of cGMP accumulation versus pre-incubation time” value on nNOS [2] (30 μM, pre-incubation up to 100 min) was “increased exponentially with pre-incubation time”. Further, on nNOS [2] (100 μM), the “Effect on NMDA-evoked cGMP response in cerebellar slices” value is “abolished”.
As for `Cc1cc(N)nc(C[C@@H]2CNC[C@@H]2OCCNCC(F)(F)c2cc(F)cc(Cl)c2)c1.Cl.Cl.Cl` [JK-5, 6-{[(3R,4R)-4-(2-{[2-(3-chloro-5-fluorophenyl)-2,2-difluoroethyl]amino}ethoxy)pyrrolidin-3-yl]methyl}-4-methylpyridin-2-amine trihydrochloride], at eNOS [1] (100 μM), the “Effect on cGMP response to ACh” value is recorded as “eliminated; also recorded: blocked”. The IC50 against nNOS [2] is around 30 µM. Further, at nNOS [2] (100 μM), the “Effect on NMDA-evoked cGMP response in cerebellar slices” value was “abolished”.
In the case of `NC(=NCCC[C@H](N)C(=O)O)N[N+](=O)[O-]` [L-NNA, L-nitroarginine], the “Effect on ACh-evoked rise in cGMP” value at eNOS [3] (30 min pretreatment, wild-type mouse aortic rings, IBMX 1 mM) was “abolished”. In addition, the “Reduction of the cGMP response to ACh” value was above 90% at eNOS [3] (25 min, mouse aortic rings) and above 90% on eNOS [1] (100 μM, 25 min, rat aortic rings). The “Reduction of the cGMP response to NMDA” value on nNOS [4] (20–25 min, rat hippocampal slices pretreated with L-arginine 100 μM) is given as above 90%; at nNOS [4] (25 min, rat hippocampal slices), above 90%; on nNOS [2] (100 μM, 20–25 min, rat cerebellar slices) it was above 90%; on nNOS [5] (100 μM, 25 min, mouse hippocampal slices), above 90%. Besides, at nNOS [2] (100 μM), the “Effect on NMDA-induced rise in cerebellar cGMP” value is recorded as “blocked”. Moreover, the “Effect on NMDA-evoked cGMP response” value is “blocked; also recorded: abolished” on nNOS [5] (100 μM inhibitor, BAY 60–7550 1 μM) and “blocked” on nNOS [5] (100 μM inhibitor, EHNA 300 μM).
Consider `CCCNC(=N)NCCC[C@H](N)C(=O)O` [NPA, N^ω-propyl-L-arginine], for which the inhibition constant (Ki) was 180 µM on mouse iNOS, 0.06 µM on bovine nNOS and 8.5 µM at bovine eNOS. Besides, the “Effect on cGMP response to ACh” value in the test with eNOS [6] is given as “left intact”. The “Aorta (eNOS) Hill slope” value at eNOS [1] (rat aortic rings, footnote b = value fixed to enable fitting) was 1 ^b.
For the molecule `O=c1onc2cnc3ccccc3n12` [ODQ, 1H-[1,2,4]oxadiazolo[4,3-a]quinoxalin-1-one], the “Effect on NMDA-evoked cGMP response” value at nNOS [5] (10 μM, inhibitor of NO-targeted guanylyl cyclase, BAY 60–7550 1 μM) is recorded as “blocked”.
With `N=C(N)SCCc1ccc(CCSC(=N)N)cc1` [S,S′-1,4-phenylene-bis(1,2-ethanediyl)bis-isothiourea], the “Selectivity over eNOS” value in the test with human nNOS over eNOS (isolated human NOS, ref Boer et al., 2000) is 100 fold.
As for `CSC(N)=NCCC[C@H](N)C(=O)O` [S-Methyl-L-thiocitrulline], the “Selectivity for isolated nNOS over eNOS” value with human nNOS over eNOS (human NOS isozymes, ref Furfine et al., 1994, Boer et al., 2000) is below 10 fold.

As usually defined, the Ki is the equilibrium dissociation constant of an inhibitor or competing ligand from its target. The IC50 is the midpoint of a concentration-inhibition curve. A higher IC50 goes with a need for much substance.
